Reference: PMC2947312 (Neuron, 2010)

Key:
[1] = test system: Aβ42, Aβ40 and Aβtotal produced by SH-SY5Y-APP cells; assay: SH-SY5Y-APP cell-based Aβ assay; set-up: species or system human
Outline: (§1)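 Stable lines: CHO-APPswe is CHO transfected with human APP695 carrying the Swedish double mutation (670/671 K/M to N/L). SH-SY5Y-APP is human neuroblastoma SH-SY5Y transfected with wild-type human APP751. Secreted Aβ40, Aβ42 and Aβtotal were measured in conditioned medium by mAb-specific sandwich ELISAs. Cytotoxicity was checked by Alamar Blue at the same compound concentrations, up to a maximum of 30 μM.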

[2] = test system: Aβ42, Aβ40 and Aβtotal produced by CHO-APPswe cells; assay: CHO-APPswe cell-based Aβ assay; set-up: species or system Chinese hamster
Outline: as §1

[3] = test system: Aβ peptide variants from CHO-APPswe cells; assay: SELDI-TOF MS of Aβ peptide variants in CHO-APPswe conditioned medium; type: cell-based, Chinese hamster; settings: 1 μM
Outline: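 CHO-APPswe cells were treated with vehicle, reference γ-secretase inhibitor (1 µM) or test compound (1 µM). Conditioned medium was immunoprecipitated with anti-Aβ17-24 mAb 4G8. Ciphergen chips were prepared from the medium and analysed by SELDI-TOF mass spectrometry to profile Aβ peptide variants.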

[4] = test system: Aβ peptides secreted from Tg 2576 primary mixed brain cultures; assay: Aβ peptides in Tg 2576 mixed brain cultures; type: cell-based, mouse; settings: Tg 2576 MBCs
Outline: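 Neuronal cultures came from E17 Tg 2576 embryo brains, grown 6 days, then treated 18 h in triplicate wells at 10 concentrations in 3-fold dilution steps. Vehicle (PEG-400:H2O 80:20 v/v) was the negative control and BMS-299897 the positive control. Aβ38 was read by Meso Scale assay; Aβ40, Aβ42 and Aβtotal by mAb sandwich ELISA. Variants were resolved by anti-Aβ immunoprecipitation, tris-glycine gel electrophoresis and immunoblotting.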

[5] = test system: γ-secretase-mediated ε-site processing of Notch (NΔE); assay: NICD formation in HEK-APP-NΔE_7-4 cells; type: cell-based, human; settings: NΔE Notch/APP co-transfected cell line; DAPT 1 μM
Outline: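 HEK293 cells doubly transfected with APP and Notch NΔE were treated overnight with test compound, 1 μM DAPT, or 0.2% v/v DMSO vehicle. Conditioned medium was collected, cell lysates were prepared, and anti-NICD immunoblots were run with GAPDH as a control. NICD was quantified by laser scanning densitometry against a half-volume vehicle sample.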

[6] = test system: γ-secretase (AICD, Aβ42 and Aβ40 formation from APP-CTFs); assay: Cell-free assay of AICD and Aβ formation, CHO-APPswe membranes; type: biochemical, Chinese hamster; settings: DAPT 1 μM, Compound 3 over a broad range of concentrations
Outline: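 CHO-APPswe membrane preparations were incubated cell-free with vehicle (0.2% DMSO), 1 μM DAPT, or a range of test compound concentrations. AICD (ε-site) and Aβ42/Aβ40 (γ-site) formation were measured in parallel from the same preparations, semi-quantitatively. Data are mean ± SEM, n ≥ 3.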

| SMILES | effect on Aβ42, Aβ40 and Aβtotal peptide levels [1] | effect on Aβ42, Aβ40 and Aβtotal peptide levels [2] | effect on Aβ peptide variants (SELDI-TOF MS) [3] | effect on Aβ42, Aβ40, Aβ38 and Aβtotal (Meso Scale ELISAs) ([4]; 18 h) | effect on Aβ peptide variants (IP/immunoblot) ([4]; BMS-299897 1 μM) | effect on NICD formation [5] | effect on AICD formation [6] |
| --- | --- | --- | --- | --- | --- | --- | --- |
| C[C@H](c1ccc(F)cc1CCCC(=O)O)N(c1cc(F)ccc1F)S(=O)(=O)c1ccc(Cl)cc1 [BMS-299897] | equivalently inhibited Aβ42, Aβ40 and Aβtotal peptide production | equivalently inhibited Aβ42, Aβ40 and Aβtotal peptide production | reduced the levels of all Aβ peptide variants to baseline levels | dose-dependent decrease in Aβ42, Aβ40, Aβ38 and Aβtotal levels | reduced the levels of all Aβ variants (Aβ37, Aβ38, Aβ40 and Aβ42) to undetectable levels | – | – |
| C[C@H](NC(=O)Cc1cc(F)cc(F)c1)C(=O)N[C@H](C(=O)OC(C)(C)C)c1ccccc1 [DAPT, N-[N-(3,5-difluorophenacetyl)-L-alanyl]-S-phenylglycine t-butyl ester] | – | – | – | – | – | prevented NICD production entirely | totally inhibited |
